EBI2 antag = blocks human EBI2 receptor beta-arrestin signaling | P32249 | EBI2 beta-arrestin recruitment, luminescence, 7a,25-OHC stimulated | inhibition, % at 5 µM | 360,000 compounds, 0.81% hits | AID 651636; in the data active means inhibition above about 38%;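 further: enzyme fragment complementation signal reports receptor beta-arrestin coupling in cells; 0% = agonist plus DMSO wells and 100% = wells without agonist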
APJ agonist = activates the human apelin receptor APJ; CHO-K1 APJ PathHunter beta-arrestin, luminescence; 0% DMSO wells, 100% apelin; activation, % at 20 µM; 330,000 compounds, 0.11% hits; P35414;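 active means activation more than six SD over the plate average, tested at 20 µM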;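 further: 0% = DMSO alone and 100% = apelin-13 at 10 nM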
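Material: CHO-K1 APJ beta-arrestin complementation cell line; Input: cell density 1000 per well; Incubation: compound stimulation 90 min at 25 °C, detection 60 min; Signal: luminescence from split beta-galactosidase complementation, Galacton Star/Emerald II substrate; Controls: DMSO-only wells as negative, 10 nM Apelin-13 as positive control.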
CXCR6 inh = blocks human CXCR6 beta-arrestin recruitment. 360,000 compounds, 0.36% hits. inhibition, % at 20 µM. O00574. CHO-K1 PathHunter CXCR6 beta-arrestin, luminescence; in the data active means inhibition above about 34%, passing the limit was not always enough;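 further: antagonist mode with CXCL16 agonist at 10 nM final; 0% = 10 nM CXCL16 with DMSO and 100% = unstimulated wells without agonist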
Target sequence (O00574 whole entry, looked up): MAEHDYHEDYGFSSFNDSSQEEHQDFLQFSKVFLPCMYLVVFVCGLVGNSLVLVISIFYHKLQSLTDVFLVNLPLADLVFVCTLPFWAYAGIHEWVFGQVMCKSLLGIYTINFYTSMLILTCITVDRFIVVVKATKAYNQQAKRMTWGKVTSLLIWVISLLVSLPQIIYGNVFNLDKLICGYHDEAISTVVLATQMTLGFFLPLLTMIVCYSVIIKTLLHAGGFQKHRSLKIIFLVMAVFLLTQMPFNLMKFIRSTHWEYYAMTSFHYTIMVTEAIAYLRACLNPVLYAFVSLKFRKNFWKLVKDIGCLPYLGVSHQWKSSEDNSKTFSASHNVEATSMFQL
APJ antagonist = antagonists of human APJ apelin receptor. 330,000 compounds, 0.32% hits. inhibition, % at 20 µM. CHO-K1 APJ beta-arrestin complementation, luminescence. P35414;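 active means inhibition above about 40% at 20 µM, limit read from the data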;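 further: cells challenged with 10 nM apelin-13 agonist together with compound; plate controls were apelin-13 plus DMSO wells for no effect and DMSO wells lacking apelin-13 for full effect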
CCR6 antag = CCR6 (human) receptor antagonism; 340,000 compounds, 0.49% hits; AID 493098; CHO-K1 CCR6 PathHunter beta-arrestin, luminescence, CCL20-stimulated; inhibition, % at 20 µM; P51684;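 active means compounds whose inhibition of the agonist-driven luminescence signal at 20 µM reaches about 50%, limit read from the data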;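 further: cells stimulated with CCL20 at 14 nM final; plate controls were DMSO with CCL20 for no effect and DMSO without agonist for full effect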
EBI2 antag conf = confirmation of human EBI2 receptor antagonists. shares compounds with EBI2 antag. EBI2 beta-arrestin luminescence, 7a,25-OHC antagonism. inhibition, % at 5 µM. 2,400 compounds, 29% hits. AID 651997;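 active means inhibition of at least 50%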
EBI2 ag = counter-screen for EBI2 antagonists: EBI2 agonist activity; shares compounds with EBI2 antag; EBI2-expressing cells, agonist mode, luminescence, 60 min; 0% vehicle, 100% 7α,25-dihydroxycholesterol control; activation, % at 5 µM; 2,400 tested, under 10 active;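 active means activation of at least 50%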
bGal cs = counter-screen for EBI2 antagonists: E. coli beta-galactosidase inhibition. shares compounds with EBI2 antag. purified beta-galactosidase, luminescent Galacton Star, 15 min. inhibition, % at 5 µM. 2,400 compounds, 1% hits. AID 652176;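 active means replicate-average signal at least 3 plate SD below neutral wells, shown as high inhibition, flagging enzyme-inhibiting false positives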;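 further: 0% = DMSO wells with enzyme and 100% = wells lacking enzyme; higher means stronger loss of beta-gal luminescence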
An asterisk follows results filed as active; . = no result shown. Shown are actives, neighbours in structure and some others; about 1.5% of the full set was active somewhere.

SMILES	EBI2 antag	APJ agonist	CXCR6 inh	APJ antagonist	CCR6 antag	EBI2 antag conf	EBI2 ag	bGal cs
COc1ccc(C2=C(N)c3ccccc3C2=O)cc1	-4	0	8	12	19	.	.	.
CCOCCCNC(=O)Cn1nc(Cc2ccncc2)c2ccccc2c1=O	1	-4	-8	-2	4	.	.	.
CC(CCc1ccccc1)NC(=O)C1CCCN(C(=O)c2cc3sccc3n2C)C1 (centres undefined)	60*	-4	-4	-10	11	29	0	-11
Cc1ccc(CNC(=O)N2CCN(S(=O)(=O)c3ccccc3)CC2)cc1	56*	-3	6	-16	14	49	3	-3
Cc1ccc(NC2=CC(=O)CC(c3ccc(Cl)cc3)C2)cc1 (centres undefined)	82*	-2	9	1	1	79*	-1	-8
COc1ccc(OCC(=O)N2CCN(S(=O)(=O)c3ccccc3[N+](=O)[O-])CC2)cc1	83*	-1	-6	-1	11	61*	0	-17
CCOc1cc(/C=C2/SC(=Nc3ccccc3)N(Cc3cccnc3)C2=O)ccc1OCC#N	48*	-3	4	13	18	33	0	5
Cc1cc(C)cc(NC(=O)C(=O)NCC2CCCO2)c1 (centres undefined)	-9	-3	-1	14	-3	.	.	.
Cc1cccc(C(=O)NC(=S)Nc2ccc(S(=O)(=O)N3CCCCC3)cc2)c1	62*	-3	18	9	41	45	-1	-14
COc1ccc(-c2nc3cc(C)c(Br)c(C)n3c2Cc2ccccc2C(F)(F)F)cc1OC	41*	.	1	.	.	39	0	-15
Cc1cccc[n+]1CC(=O)/C=C1\N(C)c2ccccc2C1(C)C	-17	-3	-3	-4	-22	.	.	.
COc1ccc(C(=O)N2CCN(c3ccc(C)cc3)CC2)cc1OC	17	0	2	-9	-9	.	.	.
COc1cc(/C=C2\SC(=S)N(N3CCOCC3)C2=O)cc(OC)c1OC	8	-1	1	11	12	.	.	.
O=C(NNc1ccc(C2CCCCC2)cc1)C(O)(c1ccccc1)c1cccs1 (centres undefined)	41*	-9	-8	31	24	36	0	8
CC(C)(C)OC(=O)N1CCN(c2ccc(CNC(=O)c3ccc(Cl)cc3)cc2)CC1	59*	-3	-2	-8	-1	15	2	4
O=C1CC(C(=O)N2CCCc3ccccc32)CN1c1ccc(Cl)cc1 (centres undefined)	10	-3	2	0	13	.	.	.
CCN(C(=O)CSc1nncn1-c1ccccc1)C1CCS(=O)(=O)C1 (centres undefined)	-8	-2	10	2	4	.	.	.
CCC(=O)N1CCN(c2c(Cl)cccc2[N+](=O)[O-])CC1	-3	-2	4	-18	18	.	.	.
CC(C)(CNC(=O)C1c2ccccc2-c2ccccc21)N1CCOCC1	1	3	2	12	9	.	.	.
CC1(C(=O)NS(=O)(=O)c2cccc(F)c2)CCN1C(=O)c1ccccc1 (centres undefined)	-13	.	-5	.	.	.	.	.
Cc1ccc2[nH]c(=O)c(CN(Cc3ccco3)C(=O)CN3CCCC(C)C3)cc2c1 (centres undefined)	-4	-4	6	0	19	.	.	.
CSc1cccc(NC(=O)/C=C/c2ccc(Cl)cc2)c1	59*	-3	-8	-24	17	68*	2	-2
Cc1ccc(S(=O)(=O)N2CCN(C(=O)CC(C)n3cncn3)CC2)cc1C (centres undefined)	5	-1	1	14	10	.	.	.
COc1cc(-c2ccc3c(=O)c4ccccc4n(C)c3c2)cc(OC)c1OC	-38	13	1	7	1	.	.	.
COc1ccc(OCc2nc3c4c(ncn3n2)-c2ccccc2CC42CCCC2)cc1	55*	-2	-2	-21	18	19	3	6
SMILES	EBI2 antag	APJ agonist	CXCR6 inh	APJ antagonist	CCR6 antag	EBI2 antag conf	EBI2 ag	bGal cs
CCOc1ccc(OCC)c(NC(=O)CN(c2ccc(OC)cc2)S(=O)(=O)c2c(C)noc2C)c1	69*	-2	4	-2	12	21	0	1
CC(C)(C)C(=O)Nc1ccccc1C(=O)NCCC(=O)Nc1ccccc1	6	1	1	5	13	.	.	.
CCc1ccc(/C=C\C(=O)N2CCCC2)cc1	47*	-4	12	7	-1	21	-2	-8
Cc1ccc(S(=O)(=O)N(C)C)cc1NC(=O)COC(=O)C1CCN(S(=O)(=O)c2cccs2)CC1	6	4	6	2	10	.	.	.
NC(=S)N/N=C1/CCSc2ccc3ccccc3c21	13	-3	-10	12	14	.	.	.
O=C(/C=C/c1ccccc1Cl)OCC(=O)N1CCCC1	-9	1	-4	4	6	.	.	.
COc1ccccc1N1CCN(C(=O)c2cc(-c3ccc(F)cc3)[nH]c2C)CC1	95*	1	8	-5	7	71*	-1	-6
O=C(COc1ccc(Br)cc1F)N1CCN(c2ncccn2)CC1	46*	-2	3	6	1	27	0	6
COc1ccccc1C(=O)N1CCN(C(=O)c2oc3ccc(C)cc3c2C)CC1	65*	0	4	-21	15	40	0	6
CN(Cc1ccccc1)N=Nc1ccccc1	6	.	0	.	.	.	.	.
COc1ccc(OCC(O)CNc2ccc(Br)cc2)cc1 (centres undefined)	76*	0	-1	0	-3	52*	0	-9
COC(=O)c1c(NC(=O)CN2C(=O)c3ccccc3C2=O)sc(Cc2ccc3c(c2)OCO3)c1C	63*	0	6	2	-8	33	0	-12
CCOC(=O)CN(C(=O)CSc1nnc(CNc2ccc(F)cc2)n1C)c1ccccc1	15	-7	-3	-16	8	.	.	.
CS(=O)(=O)N(CC(=O)NC1CCCCC1)Cc1ccc(F)cc1	1	-3	-4	-11	5	.	.	.
O=C(c1ccc(Br)cc1)N1CCN(Cc2ccccc2)CC1	48*	-1	-3	12	4	36	0	5
O=C(CCl)c1ccc2c(c1)CCN2C(=O)C1CC1	.	0	.	27	.	.	.	.
Cc1ccccc1S(=O)(=O)NC(=O)C1(C)CCN1C(=O)C1CCCCC1 (centres undefined)	2	.	4	.	.	.	.	.
COC(=O)C(C)Oc1ccc(-c2nccc(-c3ccccn3)n2)cc1 (centres undefined)	8	-4	6	9	8	.	.	.
C=C1C(=O)O[C@@H]2[C@H]1CC[C@H](C)[C@]1(O)CCC(=O)[C@@]21C	-2	-4	-6	9	5	.	.	.
